Assay results: ChEMBL document CHEMBL3286116, “Synthesis, biological evaluation and structure-activity correlation study of a series of imidazol-based compounds as Candida albicans inhibitors” (Eur J Med Chem, 2014)
Converted amounts (≈) assume the structure as drawn.

How the values were obtained:
Candida albicans [1] = assay: Antifungal activity against Candida albicans ATCC 90028 after 48 hrs by CLSI broth microdilution method; assay type: functional; conditions: ATCC 90028, 48 h
Summary of the method: (§1)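 Yeast CLSI broth microdilution (M27-A3). Compounds dissolved in DMSO at 100× the top test concentration, then diluted as serial two-fold dilutions in RPMI 1640 to final 0.125–64. Inoculum was 1.0–1.5 × 10^3 cells mL−1, incubated at 35 °C and read for growth at 48 h. MIC is the lowest concentration giving ≥50% growth inhibition versus growth control. Reported as the median of five replicates and as the geometric mean.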

Candida albicans [2] = assay: Antifungal activity against Candida albicans ATCC 20891 after 48 hrs by CLSI broth microdilution method; assay type: functional; conditions: ATCC 20891, 48 h; summary of the method: as §1
Candida albicans [3] = assay: Antifungal activity against Candida albicans PMC 1011 after 48 hrs by CLSI broth microdilution method; assay type: functional; conditions: PMC 1011, 48 h; summary of the method: as §1
Pichia kudriavzevii [4] = assay: Antifungal activity against Candida krusei DSM 6128 after 48 hrs by CLSI broth microdilution method; assay type: functional; conditions: DSM 6128, 48 h; summary of the method: as §1
Pichia kudriavzevii [5] = assay: Antifungal activity against Candida krusei PMC 0613 after 48 hrs by CLSI broth microdilution method; assay type: functional; conditions: PMC 0613, 48 h; summary of the method: as §1
Candida tropicalis [6] = assay: Antifungal activity against Candida tropicalis PMC 0910 after 48 hrs by CLSI broth microdilution method; assay type: functional; conditions: PMC 0910, 48 h; summary of the method: as §1
Candida tropicalis [7] = assay: Antifungal activity against Candida tropicalis DSM 11953 after 48 hrs by CLSI broth microdilution method; assay type: functional; conditions: DSM 11953, 48 h; summary of the method: as §1
Candida parapsilosis [8] = assay: Antifungal activity against Candida parapsilosis DSM 11224 after 48 hrs by CLSI broth microdilution method; assay type: functional; conditions: Lodderomyces parapsilosis, DSM 11224, 48 h; summary of the method: as §1
Candida parapsilosis [9] = assay: Antifungal activity against Candida parapsilosis ATCC 22019 after 48 hrs by CLSI broth microdilution method; assay type: functional; conditions: Lodderomyces parapsilosis, ATCC 22019, 48 h; summary of the method: as §1
Nakaseomyces glabratus [10] = assay: Antifungal activity against Candida glabrata PMC 0805 after 48 hrs by CLSI broth microdilution method; assay type: functional; conditions: PMC 0805, 48 h; summary of the method: as §1
Nakaseomyces glabratus [11] = assay: Antifungal activity against Candida glabrata PMC 0807 after 48 hrs by CLSI broth microdilution method; assay type: functional; conditions: PMC 0807, 48 h; summary of the method: as §1
Cryptococcus neoformans [12] = assay: Antifungal activity against Cryptococcus neoformans PMC 2123 after 72 hrs by CLSI broth microdilution method; assay type: functional; conditions: PMC 2123, 72 h
Summary of the method: (§2)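 Cryptococcus neoformans tested by CLSI broth microdilution in RPMI 1640, with serial two-fold dilutions from DMSO stocks at 100× the top concentration, final 0.125–64. Inoculum was 1.0–1.5 × 10^3 cells mL−1 at 35 °C, with growth read at 72 h. MIC is the lowest concentration with ≥50% growth inhibition versus control. Median of five replicates, plus geometric mean.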

Cryptococcus neoformans [13] = assay: Antifungal activity against Cryptococcus neoformans PMC 2136 after 72 hrs by CLSI broth microdilution method; assay type: functional; conditions: PMC 2136, 72 h; summary of the method: as §2
Cryptococcus neoformans [14] = assay: Antifungal activity against Cryptococcus neoformans PMC 2115 after 72 hrs by CLSI broth microdilution method; assay type: functional; conditions: PMC 2115, 72 h; summary of the method: as §2
Cryptococcus neoformans [15] = assay: Antifungal activity against Cryptococcus neoformans PMC 2103 after 72 hrs by CLSI broth microdilution method; assay type: functional; conditions: PMC 2103, 72 h; summary of the method: as §2
Cryptococcus neoformans [16] = assay: Antifungal activity against Cryptococcus neoformans PMC 2107 after 72 hrs by CLSI broth microdilution method; assay type: functional; conditions: PMC 2107, 72 h; summary of the method: as §2
Cryptococcus neoformans [17] = assay: Antifungal activity against Cryptococcus neoformans PMC 2102 after 72 hrs by CLSI broth microdilution method; assay type: functional; conditions: PMC 2102, 72 h; summary of the method: as §2
Cryptococcus neoformans [18] = assay: Antifungal activity against Cryptococcus neoformans DSM 11959 after 72 hrs by CLSI broth microdilution method; assay type: functional; conditions: DSM 11959, 72 h; summary of the method: as §2
Cryptococcus neoformans [19] = assay: Antifungal activity against Cryptococcus neoformans PMC 2111 after 72 hrs by CLSI broth microdilution method; assay type: functional; conditions: PMC 2111, 72 h; summary of the method: as §2
[20] = test system: Trichophyton mentagrophytes; assay: Antifungal activity against Trichophyton mentagrophytes DSM 4870 after 72 hrs by CLSI broth microdilution method; assay type: functional; conditions: DSM 4870, 72 h
Summary of the method: (§3)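 Dermatophytes tested by CLSI broth microdilution for filamentous fungi (M38-A2). Serial two-fold dilutions of DMSO-dissolved compound in RPMI 1640, final 0.125–64. Inoculum was 0.4–5 × 10^4 CFU mL−1, incubated at 35 °C and read at 72 h. MIC80 is the lowest concentration giving ≥80% growth inhibition versus growth control. Median of five replicates, plus geometric mean.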

[21] = test system: Trichophyton mentagrophytes; assay: Antifungal activity against Trichophyton mentagrophytes PMC 6515 after 72 hrs by CLSI broth microdilution method; assay type: functional; conditions: PMC 6515, 72 h; summary of the method: as §3
[22] = test system: Trichophyton mentagrophytes; assay: Antifungal activity against Trichophyton mentagrophytes PMC 6531 after 72 hrs by CLSI broth microdilution method; assay type: functional; conditions: PMC 6531, 72 h; summary of the method: as §3
[23] = test system: Trichophyton mentagrophytes; assay: Antifungal activity against Trichophyton mentagrophytes PMC 6509 after 72 hrs by CLSI broth microdilution method; assay type: functional; conditions: PMC 6509, 72 h; summary of the method: as §3
[24] = test system: Trichophyton mentagrophytes; assay: Antifungal activity against Trichophyton mentagrophytes PMC 6503 after 72 hrs by CLSI broth microdilution method; assay type: functional; conditions: PMC 6503, 72 h; summary of the method: as §3
[25] = test system: Trichophyton mentagrophytes; assay: Antifungal activity against Trichophyton mentagrophytes PMC 6552 after 72 hrs by CLSI broth microdilution method; assay type: functional; conditions: PMC 6552, 72 h; summary of the method: as §3
Nannizzia gypsea [26] = assay: Antifungal activity against Microsporum gypseum PMC 7303 after 72 hrs by CLSI broth microdilution method; assay type: functional; conditions: PMC 7303, 72 h; summary of the method: as §3
Nannizzia gypsea [27] = assay: Antifungal activity against Microsporum gypseum PMC 7331 after 72 hrs by CLSI broth microdilution method; assay type: functional; conditions: PMC 7331, 72 h; summary of the method: as §3
Nannizzia gypsea [28] = assay: Antifungal activity against Microsporum gypseum DSM 3824 after 72 hrs by CLSI broth microdilution method; assay type: functional; conditions: DSM 3824, 72 h; summary of the method: as §3
Candida albicans [29] = assay: Antifungal activity against Candida albicans PMC 1040R after 48 hrs by CLSI broth microdilution method; assay type: functional; summary of the method: as §1
Candida albicans [30] = assay: Antifungal activity against Candida albicans PMC 1041R after 48 hrs by CLSI broth microdilution method; assay type: functional; summary of the method: as §1
Nakaseomyces glabratus [31] = assay: Antifungal activity against Candida glabrata PMC 0850R after 48 hrs by CLSI broth microdilution method; assay type: functional; summary of the method: as §1
Nakaseomyces glabratus [32] = assay: Antifungal activity against Candida glabrata PMC 0851R after 48 hrs by CLSI broth microdilution method; assay type: functional; summary of the method: as §1
Nakaseomyces glabratus [33] = assay: Antifungal activity against Candida glabrata PMC 0852R after 48 hrs by CLSI broth microdilution method; assay type: functional; summary of the method: as §1
Nakaseomyces glabratus [34] = assay: Antifungal activity against Candida glabrata PMC 0853R after 48 hrs by CLSI broth microdilution method; assay type: functional; summary of the method: as §1
Candida albicans [35] = assay: Antifungal activity against Candida albicans PMC 1042R after 48 hrs by CLSI broth microdilution method; assay type: functional; summary of the method: as §1
[36] = Cytotoxicity against human A549 cells after 48 hrs by MTT assay; assay type: cell-based
Summary of the method: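 A549 cells (ATCC CCL-185) seeded at 2 × 10^4/well in phenol-red-free RPMI 1640 with 10% FBS, L-glutamine, penicillin and streptomycin, at 37 °C and 5% CO2. Exposed 48 h to DMSO-dissolved compounds (final 16–256; at least five concentrations, triplicate). MTT added for 3–4 h, crystals solubilized, OD read at 570 nm. CC50 taken versus the DMSO control. Mean ± SD of two independent experiments.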

Candida albicans [37] = assay: Antifungal activity against Candida albicans ATCC 24433 after 48 hrs by CLSI broth microdilution method; assay type: functional; conditions: ATCC 24433, 48 h; summary of the method: as §1
Candida albicans [38] = assay: Antifungal activity against Candida albicans ATCC 3153 after 48 hrs by CLSI broth microdilution method; assay type: functional; conditions: ATCC 3153, 48 h; summary of the method: as §1
Candida albicans [39] = assay: Antifungal activity against Candida albicans ATCC 10231 after 48 hrs by CLSI broth microdilution method; assay type: functional; conditions: ATCC 10231, 48 h; summary of the method: as §1
Candida albicans [40] = assay: Antifungal activity against Candida albicans ATCC 76615 after 48 hrs by CLSI broth microdilution method; assay type: functional; conditions: ATCC 76615, 48 h; summary of the method: as §1
Candida albicans [41] = assay: Antifungal activity against Candida albicans ATCC 10261 after 48 hrs by CLSI broth microdilution method; assay type: functional; conditions: ATCC 10261, 48 h; summary of the method: as §1

O=C(Nc1ccc(N2CCN(c3ccc(Cl)cc3)CC2)cc1)OC(Cn1ccnc1)c1ccc(F)cc1 (stereo unspecified)
MIC50 (Candida albicans [1]): 0.25 µg/mL (≈ 0.481 µM)
MIC50 (Candida albicans [2]): 0.125 µg/mL (≈ 0.24 µM)
MIC50 (Candida albicans [3]): 0.25 µg/mL (≈ 0.481 µM)
MIC50 (Pichia kudriavzevii [4]): 1 µg/mL (≈ 1.92 µM)
MIC50 (Pichia kudriavzevii [5]): 0.125 µg/mL (≈ 0.24 µM)
MIC50 (Candida tropicalis [6]): 2 µg/mL (≈ 3.85 µM)
MIC50 (Candida tropicalis [7]): 0.5 µg/mL (≈ 0.962 µM)
MIC50 (Candida parapsilosis [8]): 0.125 µg/mL (≈ 0.24 µM)
MIC50 (Candida parapsilosis [9]): 0.25 µg/mL (≈ 0.481 µM)
MIC50 (Nakaseomyces glabratus [10]): 0.125 µg/mL (≈ 0.24 µM)
MIC50 (Nakaseomyces glabratus [11]): 1 µg/mL (≈ 1.92 µM)
MIC50 (Cryptococcus neoformans [12]): 0.5 µg/mL (≈ 0.962 µM)
MIC50 (Cryptococcus neoformans [13]): 0.125 µg/mL (≈ 0.24 µM)
MIC50 (Cryptococcus neoformans [14]): 0.25 µg/mL (≈ 0.481 µM)
MIC50 (Cryptococcus neoformans [15]): 0.25 µg/mL (≈ 0.481 µM)
MIC50 (Cryptococcus neoformans [16]): 0.25 µg/mL (≈ 0.481 µM)
MIC50 (Cryptococcus neoformans [17]): 0.25 µg/mL (≈ 0.481 µM)
MIC50 (Cryptococcus neoformans [18]): 0.25 µg/mL (≈ 0.481 µM)
MIC50 (Cryptococcus neoformans [19]): 0.5 µg/mL (≈ 0.962 µM)
MIC80 [20]: 8 µg/mL (≈ 15.4 µM)
MIC80 [21]: 8 µg/mL (≈ 15.4 µM)
MIC80 [22]: 8 µg/mL (≈ 15.4 µM)
MIC80 [23]: 8 µg/mL (≈ 15.4 µM)
MIC80 [24]: 8 µg/mL (≈ 15.4 µM)
MIC80 [25]: 8 µg/mL (≈ 15.4 µM)
MIC80 (Nannizzia gypsea [26]): 4 µg/mL (≈ 7.69 µM)
MIC80 (Nannizzia gypsea [27]): 8 µg/mL (≈ 15.4 µM)
MIC80 (Nannizzia gypsea [28]): 4 µg/mL (≈ 7.69 µM)
MIC50 (Candida albicans [29]): 64 µg/mL (≈ 123 µM)
MIC50 (Candida albicans [30]): 1 µg/mL (≈ 1.92 µM)
MIC50 (Nakaseomyces glabratus [31]): 1 µg/mL (≈ 1.92 µM)
MIC50 (Nakaseomyces glabratus [32]): 64 µg/mL (≈ 123 µM)
MIC50 (Nakaseomyces glabratus [33]): 4 µg/mL (≈ 7.69 µM)
MIC50 (Nakaseomyces glabratus [34]): 4 µg/mL (≈ 7.69 µM)
MIC50 (Candida albicans [35]): 2 µg/mL (≈ 3.85 µM)
CC50 at 48 h [36]: 172 µg/mL (≈ 330 µM)
MIC50 (Candida albicans [37]): 4 µg/mL (≈ 7.69 µM)
MIC50 (Candida albicans [38]): 8 µg/mL (≈ 15.4 µM)
MIC50 (Candida albicans [39]): 4 µg/mL (≈ 7.69 µM)
MIC50 (Candida albicans [40]): 8 µg/mL (≈ 15.4 µM)
MIC50 (Candida albicans [41]): 1 µg/mL (≈ 1.92 µM)
